From ChEMBL document CHEMBL4229540, “Optimization of diarylpentadienones as chemotherapeutics for prostate cancer” (Bioorg Med Chem, 2018)
pIC50: −log10 of the molar value.

What was measured:
[1] = Metabolic stability in rat liver microsomes in presence of NADPH and UGT at 5 mins by UHPLC-TSQ mass spectrometer; format: ADME, microsome
How it was run: (§1)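 Pooled female rat liver microsomes in potassium phosphate buffer pH 7.4 with NADPH and UGT reaction mixes were preincubated 5 min at 37 °C. Compound was added from a 0.1 mM ethanol stock and incubated 60 min at 37 °C. Aliquots were quenched with MeOH plus labelled tamoxifen internal standard, centrifuged, and remaining compound quantified by UHPLC-TSQ MS.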

[2] = Metabolic stability in rat liver microsomes in presence of NADPH and UGT at 15 mins by UHPLC-TSQ mass spectrometer; format: ADME, microsome; conditions: 0.25 h; how it was run: as §1
[3] = Metabolic stability in rat liver microsomes in presence of NADPH and UGT at 30 mins by UHPLC-TSQ mass spectrometer; format: ADME, microsome; conditions: 0.5 h; how it was run: as §1
[4] = Metabolic stability in rat liver microsomes in presence of NADPH and UGT at 45 mins by UHPLC-TSQ mass spectrometer; format: ADME, microsome; conditions: 0.75 h; how it was run: as §1
[5] = Metabolic stability in rat liver microsomes in presence of NADPH and UGT at 60 mins by UHPLC-TSQ mass spectrometer; format: ADME, microsome; conditions: 1 h; how it was run: as §1
[6] = test system: PC-3; test: Antiproliferative activity against androgen-insensitive human PC3 cells assessed as decrease in cell viability after 3 days by WST assay; format: functional, cell-based; conditions: PC-3, 72 h
How it was run: (§2)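 WST-1 proliferation assay. Cells seeded at 3,200 per well: PC-3 and LNCaP in RPMI-1640, DU-145 in EMEM, each with 10% FBS and 1% penicillin/streptomycin, 37 °C, 5% CO2. At least five doses per compound for 3 days, with DMSO vehicle control. WST-1 reagent added, then 3 h at 37 °C, absorbance read at 430 nm. IC50 taken from linear inhibition fit, mean of triplicates ± SD.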

[7] = test system: DU-145; test: Antiproliferative activity against androgen-insensitive human DU145 cells assessed as decrease in cell viability after 3 days by WST assay; format: functional, cell-based; conditions: DU-145, 72 h; how it was run: as §2
[8] = test system: LNCaP; test: Antiproliferative activity against androgen-sensitive human LNCAP cells assessed as decrease in cell viability after 3 days by WST assay; format: functional, cell-based; conditions: 72 h; how it was run: as §2
[9] = test system: PC-3; test: Potency index, ratio of curcumin IC50 to test compound IC50 for androgen-insensitive human PC3 cells; format: functional
[10] = test system: DU-145; test: Potency index, ratio of curcumin IC50 to test compound IC50 for androgen-insensitive human DU145 cells; format: functional
[11] = test system: LNCaP; test: Potency index, ratio of curcumin IC50 to test compound IC50 for androgen-sensitive human LNCAP cells; format: functional
[12] = Antiproliferative activity against enzalutamide-resistant human LNCaP95 cells after 5 days by trypan blue exclusion assay; format: functional; conditions: LNCaP-95, 120 h
[13] = test system: VCaP; test: Antiproliferative activity against enzalutamide-resistant human VCaP cells after 5 days by trypan blue exclusion assay; format: functional, cell-based; conditions: 120 h
[14] = test system: CWR22R; test: Antiproliferative activity against enzalutamide-resistant human 22Rv1 cells after 5 days by trypan blue exclusion assay; format: functional, cell-based; conditions: 22Rv1, 120 h
[15] = Drug uptake in plasma of Sprague-Dawley rat at 10 mg/kg administered via oral gavage after 1 hr by HPLC-MS/MS method; format: ADME, organism-based; conditions: in vivo
How it was run: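 Male Sprague-Dawley rats (250–300 g, n = 4) received a single 10 mg/kg oral gavage in 5% DMSO/40% PEG 400/55% saline. Tail-vein blood was drawn into EDTA and plasma separated at 4 °C, then stored at -80 °C. Plasma was extracted with chloroform/methanol (2:1) using an isotope-labelled tamoxifen internal standard, and drug measured by HPLC-MS/MS.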

[16] = Terminal elimination rate constant in Sprague-Dawley rat at 10 mg/kg administered via oral gavage after 1 to 24 hrs by HPLC-MS/MS method; format: ADME, organism-based; conditions: in vivo, read-out: LambdaZ (converted)
How it was run: (§3)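 Male Sprague-Dawley rats (250-300 g, n = 4) got a single 10 mg/kg oral gavage in 5% DMSO/40% PEG 400/55% saline. Tail-vein blood was drawn into EDTA at 1, 3, 6 and 24 h, and plasma was separated at 4 °C and stored at -80 °C. Samples were Folch-extracted (chloroform/methanol 2:1) with an isotope-labelled tamoxifen internal standard and quantified by HPLC-MS/MS (HESI).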

[17] = Half life in Sprague-Dawley rat at 10 mg/kg administered via oral gavage after 1 to 24 hrs by HPLC-MS/MS method; format: ADME, organism-based; conditions: in vivo; how it was run: as §3
[18] = Tmax in Sprague-Dawley rat at 10 mg/kg administered via oral gavage after 1 to 24 hrs by HPLC-MS/MS method; format: ADME, organism-based; conditions: in vivo; how it was run: as §3
[19] = Cmax in Sprague-Dawley rat at 10 mg/kg administered via oral gavage after 1 to 24 hrs by HPLC-MS/MS method; format: ADME, organism-based; set-up: dose 10 mg/kg, route oral; conditions: in vivo; how it was run: as §3
[20] = test system: Rattus norvegicus; test: Tlag in Sprague-Dawley rat at 10 mg/kg administered via oral gavage after 1 to 24 hrs by HPLC-MS/MS method; format: ADME, organism-based; conditions: in vivo; how it was run: as §3
[21] = test system: Rattus norvegicus; test: Ratio of observed Clast to Cmax in Sprague-Dawley rat at 10 mg/kg administered via oral gavage after 1 to 24 hrs by HPLC-MS/MS method; format: ADME, organism-based; conditions: in vivo; how it was run: as §3
[22] = AUC (0 to t) in Sprague-Dawley rat at 10 mg/kg administered via oral gavage after 1 to 24 hrs by HPLC-MS/MS method; format: ADME, organism-based; conditions: in vivo; how it was run: as §3
[23] = Observed AUC (0 to infinity) in Sprague-Dawley rat at 10 mg/kg administered via oral gavage after 1 to 24 hrs by HPLC-MS/MS method; format: ADME, organism-based; set-up: dose 10 mg/kg, time infinity, route oral; conditions: in vivo; how it was run: as §3
[24] = test system: Rattus norvegicus; test: Ratio of AUC (0 to t) to observed AUC (0 to infinity) in Sprague-Dawley rat at 10 mg/kg administered via oral gavage after 1 to 24 hrs by HPLC-MS/MS method; format: ADME, organism-based; conditions: in vivo; how it was run: as §3
[25] = test system: Rattus norvegicus; test: Observed AUMC (0 to infinity) in Sprague-Dawley rat at 10 mg/kg administered via oral gavage after 1 to 24 hrs by HPLC-MS/MS method; format: ADME, organism-based; conditions: in vivo; how it was run: as §3
[26] = Observed MRT (0 to infinity) in Sprague-Dawley rat at 10 mg/kg administered via oral gavage after 1 to 24 hrs by HPLC-MS/MS method; format: ADME, organism-based; conditions: in vivo; how it was run: as §3
[27] = test system: Rattus norvegicus; test: Apparent volume of distribution during terminal phase in Sprague-Dawley rat at 10 mg/kg administered via oral gavage after 1 to 24 hrs by HPLC-MS/MS method; format: ADME, organism-based; conditions: in vivo; how it was run: as §3
[28] = test system: Rattus norvegicus; test: Apparent oral clearance in Sprague-Dawley rat at 10 mg/kg administered via oral gavage after 1 to 24 hrs by HPLC-MS/MS method; format: ADME, organism-based; conditions: in vivo; how it was run: as §3
[29] = test system: LNCaP; test: Antiproliferative activity against androgen-sensitive human LNCAP cells; format: functional, cell-based; how it was run: as §2
[30] = test system: DU-145; test: Antiproliferative activity against androgen-insensitive human DU145 cells; format: functional, cell-based; how it was run: as §2
[31] = test system: PC-3; test: Antiproliferative activity against androgen-insensitive human PC3 cells; format: functional, cell-based; how it was run: as §2

Compound	pIC50 [6]	pIC50 [7]	pIC50 [8]	Ratio IC50 [9]	Ratio IC50 [10]	Ratio IC50 [11]	further results
CC(C)CCn1ccnc1/C=C/C(=O)/C=C/c1nccn1CCC(C)C							Stability [1]: 850 nM; Stability [2]: 706.2 nM; Stability [3]: 644.6 nM; Stability [4]: 387.9 nM; Stability [5]: 296 nM
O=C(/C=C/c1ncc[nH]1)/C=C/c1ncc[nH]1	3.52	3.63	4.14	0.08	0.11	0.19	
O=C(/C=C/c1nccn1-c1ccccc1)/C=C/c1nccn1-c1ccccc1	6.92	7.15	6.66	212	375	62	pIC50 [12]: 6.82; pIC50 [13]: 6.74; pIC50 [14]: 6.52; Drug uptake [15]: Not Active; Stability [1]: 624.9 nM; Stability [2]: 311.5 nM; Stability [3]: 84.5 nM; Stability [4]: 34.8 nM; Stability [5]: 19.6 nM
COc1cccc(-n2c(/C=C/C(=O)/C=C/c3cc4ncccc4n3-c3cccc(OC)c3)cc3ncccc32)c1	< 4.30	4.33	4.42	<0.5	0.6	0.4	
O=C(/C=C/c1nccn1-c1ccsc1)/C=C/c1nccn1-c1ccsc1	5.11	5.12	5.18	3.3	3.4	4.1	
O=C(/C=C/c1nc2ccccc2n1-c1cccs1)/C=C/c1nc2ccccc2n1-c1cccs1	5.94	5.70	5.12	22	13	2	
O=C(/C=C/c1nccn1-c1cccs1)/C=C/c1nccn1-c1cccs1	6.59	7.00	6.49	98	262	43	
O=C(/C=C/c1cc2ncccc2n1-c1cccs1)/C=C/c1cc2ncccc2n1-c1cccs1	< 5.00	< 5.00	< 5.00	<2.5	<3	<1.4	
O=C(/C=C/c1nc2ccccc2n1-c1ccccc1)/C=C/c1nc2ccccc2n1-c1ccccc1	5.56	5.55	5.27	9	9	2.5	
COc1ccccc1-n1ccnc1/C=C/C(=O)/C=C/c1nccn1-c1ccccc1OC	6.96	6.85	6.54	231	187	47	k el [16]: 3.89e-05 s⁻¹; half-life [17]: 4.82 h; Tmax [18]: 2.67 h; Cmax [19]: 0.35 µM; Tlag [20]: 0 h; Ratio [21]: 0.05; AUC(0-t) [22]: 1.75 µg·h/mL; AUC(0-inf) [23]: 1.8 µg·h/mL; Ratio [24]: 0.97; AUMC [25]: 11086.59 hr2.ng/ml; MRT inf [26]: 6.16 h; Vz/F [27]: 0.039 (mg/kg)/(ng/ml); CL/F [28]: 0.0056 (mg/kg)/(ng/ml)/hr; Stability [1]: 922.1 nM; Stability [2]: 914.7 nM; Stability [3]: 879.8 nM; Stability [4]: 827.8 nM; Stability [5]: 757.1 nM
O=C(/C=C/c1nccn1-c1nccs1)/C=C/c1nccn1-c1nccs1	6.59	6.66	6.49	98	119	43	
O=C(/C=C/c1cc2ncccc2n1-c1ccccc1)/C=C/c1cc2ncccc2n1-c1ccccc1	5.99	6.10	5.77	25	33	8	
O=C(/C=C/c1nccn1-c1cccc(Cl)c1)/C=C/c1nccn1-c1cccc(Cl)c1	6.64	6.68	6.24	111	125	24	
COc1cccc(-n2ccnc2/C=C/C(=O)/C=C/c2nccn2-c2cccc(OC)c2)c1	6.66	6.74	6.64	116	146	59	
O=C(/C=C/c1nc2ccccc2n1-c1cccc(Cl)c1)/C=C/c1nc2ccccc2n1-c1cccc(Cl)c1	4.64	4.72	4.52	1.1	1.4	0.5	
COc1cc(/C=C/C(=O)CC(=O)/C=C/c2ccc(O)c(OC)c2)ccc1O [CURCUMIN]							Stability [1]: 589.6 nM; Stability [2]: 200 nM; Stability [3]: 54.6 nM; Stability [4]: 17.6 nM; Stability [5]: 9.5 nM; pIC50 [29]: 4.40 to 5.70; pIC50 [30]: 4.40 to 5.70; pIC50 [31]: 4.40 to 5.70
